Test results published in article PMC13618202 (ACS chemical biology, 2026).

Experiments:
UBA5 [1] = molecular target: T1, UBA5 (Homo sapiens, UniProt Q9GZZ9); assay: Gel-based UBA5-UFM1 charging assay; format: biochemical; details: UBA5 12 μM; UFM1 25 μM; ATP 2 mM; 2 h
T1 sequence (Q9GZZ9 37-346): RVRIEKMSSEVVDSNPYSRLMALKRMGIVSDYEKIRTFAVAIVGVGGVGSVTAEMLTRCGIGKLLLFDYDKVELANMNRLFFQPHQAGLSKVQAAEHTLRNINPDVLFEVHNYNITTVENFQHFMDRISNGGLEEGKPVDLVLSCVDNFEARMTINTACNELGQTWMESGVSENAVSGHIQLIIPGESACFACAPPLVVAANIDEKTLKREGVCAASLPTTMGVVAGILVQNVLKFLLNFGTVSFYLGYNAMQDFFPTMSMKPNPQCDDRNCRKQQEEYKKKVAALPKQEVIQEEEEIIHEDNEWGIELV
Summary of the method: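 UBA5 (12 μM) incubated 1 h with test compound (0–100 μM) in 50 mM Bis-Tris pH 6.5, 100 mM NaCl, 10 mM MgCl2. UFM1 (25 μM) and ATP (2 mM) then added for 2 h at 30 °C; zero time points taken before ATP addition. Gel read-out of UBA5–UFM1 thioester, duplicate.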

[2] = tested on: coupling enzymes in the AMP-Glo kit; assay: UBA5-free AMP-Glo coupling enzyme assay; format: biochemical; details: 3 mM, no UBA5, ATP 5 μM with or without AMP 5 μM
Summary of the method: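 Without UBA5: test compound (0–100 μM) incubated 30 min with AMP-Glo kit components and UFM1 (5 μM), then AMP added to a final 5 μM as direct substrate. Luminescence endpoint read at 37 °C with 2 min integration. Normalized to DMSO wells with AMP (100%) and without AMP (0%). Triplicate.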

UBA5 [3] = details: read-out: IC50 (UBA5); cited from earlier work
UBA5 [4] = molecular target: T1, UBA5; assay: AMP-Glo UBA5 UFMylation assay; format: biochemical; details: read-out: IC50-UBA5-Glo; UBA5 0.8 μM; UFM1 5 μM; ATP 5 μM
UBA5 [5] = molecular target: T1, UBA5; assay: Fluorescence polarization; format: biochemical; details: titration
Summary of the method: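 UBA5 (1 μM) preincubated 1 h with test compound (0–25 μM), then UFM1 (2.5 μM) and ATP (20 μM) added for 30 min at RT. Transcreener detection reagent (anti-AMP antibody, Alexa Fluor 633 AMP tracer) added for 1.5 h. AMP read as fluorescence polarization. IC50 by curve fitting, triplicate.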

[6] = tested on: global cellular ubiquitination in HEK293T cells; assay: Global cellular ubiquitination; format: cell-based, Human; details: compounds 60 μM, TAK-243 125 or 250 nM, 5 h

| UBA5-UFM1 thioester formation (UFM1 activation) (UBA5 [1]) | interference with the AMP-Glo detection system [2] | IC50 (UBA5 [4]) | inhibition of UBA5 reaction in FP assay (UBA5 [5]) | SMILES | IC50 (UBA5 [3]) | global cellular ubiquitination [6] |
| --- | --- | --- | --- | --- | --- | --- |
| significantly reduced UFM1 activation | does not significantly interfere | 547 µM | dose-dependently inhibited the reaction | COc1ccc(CNC(=O)CCl)cc1OC [DKM 2-93] | 430 µM |  |
|  |  |  |  | Nc1ncnc2c1ncn2[C@@H]1O[C@H](COS(N)(=O)=O)[C@@H](O)[C@H]1O [adenosine 5’-sulfamate (ADS), adenosine 5’-sulfamate] | 13 µM |  |
|  |  |  |  | NS(=O)(=O)OC[C@H]1C[C@@H](Nc2ccnc3cc(-c4cccc(SC(F)(F)F)c4)nn23)[C@H](O)[C@@H]1O [TAK-243] |  | markedly reduced global cellular ubiquitination |
